From PMC4065287 (Diabetes Therapy, 2014)
Several values for one entry are separate records, joined by “and”; a condition that tells them apart may be missing. Equal entries are not always repeated. Entries after “also recorded” stand apart in the source; their conditions may differ. Where two headings read alike, the source gives them in different places.

Assays:
SD rats = conditions: cited from earlier work
CD-1 mice [1] = conditions: 2-year study; cited from earlier work
SGLT2 = conditions: cited from earlier work
[2] = tested on: TCC cell lines (T24, TCCSUP, UM-UC-3, J82, and SW780); experiment: In vitro cell proliferation of bladder TCC cell lines with increasing glucose; type: cell-based, human
Outline: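 Five TCC lines seeded at 40,000 or 80,000 cells/well in RPMI 1640 with 10% FBS, glucose set to 11 (control), 25, 35 or 50 mM. Cells were incubated 145 h in the incubator with live-cell imaging. Percent confluence was read every 2 h and growth curves were built over 145 h.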

[3] = human plasma after 10 mg MRHD of dapagliflozin; cited from earlier work
in vivo = conditions: both, Sprague-Dawley, rat, plasma, po, 200 mg/kg per day
[4] = cited from earlier work
[5] = chronic toxicology studies; cited from earlier work
hormone receptors = conditions: cited from earlier work
[6] = tested on: primary hepatocyte cultures; conditions: single oral dose up to 700 mg/kg
[7] = tested on: more than 330 receptors, enzymes, ion channels, and transporters; conditions: cited from earlier work
[8] = Urinary exposure extrapolations from bridging studies; type: in vivo; conditions: mice, rats, and dogs
[9] = tested on: Chinese hamster ovary (CHO) cells
CD-1 mice [10] = conditions: for carcinogenicity: oral gavage up to 24 months
EJ-1 tumor xenografts = experiment: In vivo mouse xenograft study, EJ-1; parameters: species or system athymic nude mice
[11] = tested on: Salmonella typhimurium stains TA98, TA100, TA1535, and TA1537; conditions: maximum concentrations (≤5,000 μg/plate) with or without metabolic activation
[12] = tested on: liver, skeletal muscle, kidney, and adipose tissues; conditions: male ZDF rats vs vehicle
[13] = human subjects, 10 mg dose; cited from earlier work
[14] = tested on: bone marrow polychromatic erythrocytes
[15] = 2-year rodent carcinogenicity studies
[16] = cited from earlier work; remark: listed apart in the source
[17] = tested on: human bladder transitional cell carcinoma (TCC) cell lines (T24, TCCSUP, UM-UC-3, J82, SW780, and EJ-1); experiment: In vitro cell proliferation of bladder TCC cell lines with test compounds; type: cell-based; conditions: 0.2, 2, 20 μg/mL, serum-free medium, 72 h
Outline: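 Low-passage TCC lines (<6 months from thaw) were seeded at 20,000 or 40,000 cells/well in RPMI 1640 + 10% FBS. After 24 h adherence and 24 h serum-free, cells got medium-only vehicle or test compound (0.2, 2, 20 μg/mL) serum-free for 72 h. Controls were a return to 10% FBS and continuous serum. Percent confluence was imaged every 2 h to build growth curves.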

[18] = tested on: Escherichia coli strain WP2 uvrA; conditions: maximum concentrations (≤5,000 μg/plate) with or without metabolic activation
[19] = tested on: peripheral blood lymphocytes; conditions: up to 200 mg/kg per day for 1 month

For `Cc1ccc([C@@H]2O[C@H](CO)[C@@H](O)[C@H](O)[C@H]2O)cc1Cc1ccc(-c2ccc(F)cc2)s1` [canagliflozin], the “exposure multiple with increased incidence of neoplasms of the adrenals” value (SD rats) is given as at least 12 ×, the “exposure multiple with increased incidence of neoplasms of the renal tubules” value (SD rats) is given as at least 12 × and the “exposure multiple of clinical exposures” value (CD-1 mice [1]) is given as 14 ×. For the same compound, the “incidence of neoplasms or preneoplastic lesions” value (CD-1 mice [1]) was “did not increase the incidence” and the “selectivity for SGLT2 than for SGLT1” value (SGLT2) was 200 ×.

In the case of `OC[C@H]1OC(O)[C@H](O)[C@@H](O)[C@@H]1O` (some centres unmarked) [glucose], the reduction of growth ([2]; J82, 25 mM) is reported as 37%, the growth ([2]; SW780, 25 mM) is reported as “did not substantially alter” and the growth ([2]; T24, 25 mM) is reported as “did not substantially alter”. It also gave a reduction of growth ([2]; T24, 35 mM) of 83%, a reduction of growth ([2]; TCCSUP, 25 mM) of 42% and a reduction of growth ([2]; UM-UC-3, 25 mM) of 73%. The growth ([2]; all cell lines at 35 mM and 50 mM, except T24 at 35 mM) was “completely inhibited”.

In the case of `CCOc1ccc(Cc2cc([C@@H]3O[C@H](CO)[C@@H](O)[C@H](O)[C@H]3O)ccc2Cl)cc1` [dapagliflozin, (2S,3R,4R,5S,6R)-2-[4-chloro-3-(4-ethoxybenzyl)phenyl]-6-(hydroxymethyl)tetrahydro-2H-pyran-3,4,5-triol], the “maximum observed plasma concentration (C max)” value [3] is given as 0.136 µg/mL, the Cmax (in vivo) is given as 63 to 74 µg/mL and the oral bioavailability [4] is given as “good”. The volume of distribution [4] was “high”, the “levels of urinary glucose” value [5] was 400 to 500 mM and the “proliferative or hyperplastic changes of the urinary bladder” value (Beagle dogs; 1 year) was “did not show dapagliflozin-related proliferative or hyperplastic changes”. The “exposure multiple of human clinical exposure” value (Beagle dogs; 1 year, supratherapeutic doses) was > 3,300 × and > 3,000 ×, the urinary glucose excretion (Beagle dogs; treated dogs (control 5–13 mg per day)) was 8,711–32,200 mg per day and the “binding to hormone receptors” value (hormone receptors) was “did not bind”. For the same compound, the “unscheduled DNA synthesis” value [6] was “did not induce an increase”, the off-target interactions [7] was “no off-target interactions” and the “extrapolated urinary concentrations relative to humans” value [8] was over 700 ×. For the same compound, the “level that produced cytogenetic alterations in vitro” value [9] was 100 µg/mL, the chromosomal aberration induction ([9]; absence of S9 stimulation) was “negative” and the “clastogenic concentrations relative to total C max in humans with MRHD 10 mg” value ([9]; with metabolic stimulation) was at least 735 times. The “exposure (AUC) multiple relative to human AUC at 10 mg” value (CD-1 mice [10]; females 2 mg/kg per day) was about 11 ×, the “exposure (AUC) multiple relative to human AUC at 10 mg” value (CD-1 mice [10]; females 10 mg/kg per day) was about 52 × and the “exposure (AUC) multiple relative to human AUC at 10 mg” value (CD-1 mice [10]; females 20 mg/kg per day) was about 105 ×. For the same compound, the carcinogenicity (CD-1 mice [10]; females, doses ≤20 mg/kg per day) was “not carcinogenic”, the “incidence of background tumors or time to onset” value (CD-1 mice [10]; lymphoreticular, uterus and cervix, lung, liver neoplasms) was “did not increase the incidence” and the “urinary bladder hyperplasia versus control” value (CD-1 mice [10]; male mice) was “did not increase urinary bladder hyperplasia”. The “exposure (AUC) multiple relative to human AUC at 10 mg” value (CD-1 mice [10]; males 5 mg/kg per day) was “approximately 4 ×”, the “exposure (AUC) multiple relative to human AUC at 10 mg” value (CD-1 mice [10]; males 15 mg/kg per day) was about 14 × and the “exposure (AUC) multiple relative to human AUC at 10 mg” value (CD-1 mice [10]; males 40 mg/kg per day) was about 72 ×. For the same compound, the carcinogenicity (CD-1 mice [10]; males, doses ≤40 mg/kg per day) was “not carcinogenic”, the carcinogenicity (Harlan SD rats; doses up to 10 mg/kg per day) was “not carcinogenic” and the “exposure (AUC) multiple relative to human AUC at 10 mg” value (Harlan SD rats; females 0.5 mg/kg per day) was about 9 ×. The “exposure (AUC) multiple relative to human AUC at 10 mg” value (Harlan SD rats; females 2 mg/kg per day) was about 34 ×, the “microscopic changes in the kidney” value (Harlan SD rats; males only) was “exacerbation in severity of CPN and increased incidence and severity of minimal to marked atypical hyperplasia of renal cortical tubules” and the “neoplasms affecting the renal tubules, adrenal gland, or testicular Leydig cells” value (Harlan SD rats; rat, in vivo) was “no dapagliflozin-related neoplasms”. The “tumors or preneoplastic lesions in the urinary bladder” value (Harlan SD rats; rat, in vivo) was “no indications of any dapagliflozin-related tumors or preneoplastic lesions”, the “body weight of treated animals” value (EJ-1 tumor xenografts; EJ-1 and UM-UC-3 xenograft mice) was “no effect” and the “exposure multiple of human clinical exposures” value (EJ-1 tumor xenografts; EJ-1 and UM-UC-3 xenograft mice, parent) was “up to 75 ×”. For the same compound, the “growth of tumor xenografts” value (EJ-1 tumor xenografts; mouse, in vivo) was “no effect; also recorded: similar”, the bacterial reverse-mutation assay [11] was “negative” and the “probe sets showing significant changes” value [12] was “less than 1%”. The “urinary glucose, mean” value [13] was 166 mM, the “bone marrow micronucleus genotoxicity” value ([14]; 2 weeks, up to 250 mg/kg per day) was “not genotoxic” and the “bone marrow micronucleus genotoxicity” value ([14]; 3 days, up to 700 mg/kg per day) was “not genotoxic”. For the same compound, the “levels of urinary glucose” value [15] was about 200 mM, the “overall incidence of malignancies and unspecified tumors” value ([16]; July 15, 2011 cutoff (control 1.4%)) was 1.5% and the “urinary bladder tumors, incidence rate” value ([16]; dapagliflozin groups (placebo 0.03)) was 0.15. The “urinary bladder tumors, number of cases” value ([16]; dapagliflozin groups (placebo 1)) was 9, the “bladder cancer cases, percent of patients” value ([16]; of 5,501 patients, July 15, 2011 cutoff) was 0.16% and the “in vitro TCC proliferation” value [17] was “did not affect”. For the same compound, the bacterial reverse-mutation assay [18] was “negative”, the “selectivity for SGLT2 than for SGLT1” value (SGLT2) was 1,200 × and the “AUC multiple of MRHD” value [19] was ≤ 2,602 × MRHD. The “C max multiple of MRHD” value [19] was at most 544 × MRHD and the “clastogenicity in peripheral blood lymphocytes” value [19] was “no evidence of clastogenicity”.
